The test system of data set [1] is MDA-MB-231 cells. Kind of data set: Antibody recruitment assay, anti-DNP-A488, flow cytometry. The settings on record: 1 μM conjugate, pH 7.4 or 6.0, 25 μg/mL anti-DNP-A488, flow cytometry, n = 3. It is filed as cell-based, human. Put shortly:
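Conjugate held at 20 μM in 5 mM sodium phosphate pH 9.0 for 1 h at RT, then diluted and pH-adjusted with citrate/PBS. Cells were washed, stained with anti-DNP-A488 rabbit polyclonal for 30 min at 4 °C, fixed in 4% PFA and read by flow cytometry. Values are fold over pH 7.4 antibody-only cells.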
Background: In flow cytometry, cells or beads pass a laser one at a time.

The test system of data set [2] is MDA-MB-231 cells. Kind of data set: Antibody recruitment from pooled human serum. It is filed as cell-based. The settings on record: 1 μM conjugate, pH 7.4 or 6.0, 12.5% PHS, FITC-labeled anti-human IgG, n = 3.
Data set [3] relates to MDA-MB-231 cells. As to the kind of experiment: Complement-dependent cytotoxicity. The settings on record: 1 μM conjugate, 12.5% PHS, 4 h, LDH release. It is filed as cell-based, human. Put shortly: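 Cells (240000 MDA-MB-231) were treated in suspension with 1 μM conjugate for 5 min at 37 °C, at pH 7.4 or 6.0. After washing they were opsonised with 25 μg/mL rabbit anti-DNP-KLH (30 min, 4 °C). Pooled human complement serum was added to 12.5% in DMEM for 4 h at 37 °C. Supernatant LDH was assayed in triplicate (30 min RT, 490/680 nm). Cytotoxicity is relative to antibody-only cells without peptide. Mean ± SEM, n = 3–12.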
(LDH in the medium is a marker of cell lysis.)

In data set [4] the test system is MDA-MB-231 cells. Kind of data set: Antibody-dependent cellular cytotoxicity with PBMCs. It is filed as cell-based, human. In outline: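 MDA-MB-231 cells (150000) were exposed to the pH-adjusted conjugate for 5 min at 37 °C, at pH 7.4 or 6.0. After washing, they were incubated with unconjugated rabbit anti-DNP-KLH (25 μg/mL, 30 min, 4 °C). Single-donor human PBMCs were added at 50:1 in RPMI 1640 for 4 h at 37 °C. Supernatant LDH was read at 490/680 nm. Cytotoxicity % = (LDH − normal)/normal × 100. Control normal release was effector-only or target-only at pH 7.4.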

Data set [5] relates to MDA-MB-231 cells. Kind of data set: Antibody-dependent cellular cytotoxicity with haNK cells. It is filed as cell-based, human. Particulars: 500 nM conjugate, anti-DNP antibody, haNK effector:target 5:1, 4 h, LDH release. Put shortly: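 Targets were 150000 MDA-MB-231 cells, pulsed 5 min at 37 °C at pH 7.4 or 6.0. They were then held with 25 μg/mL rabbit anti-DNP-KLH for 30 min at 4 °C. Effectors were IL-2-maintained F176V CD16+ NK-92 (haNK) cells at 5:1 in MEMα, 4 h, 37 °C. Supernatant LDH was read at 490/680 nm. Lysis % = (LDH − normal)/normal × 100, normal being antibody plus effectors without conjugate. Mean ± SEM, n = 3–12.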

Data set [6] concerns MDA-MB-231 cells. Kind of data set: Toxicity of conjugate alone. It is filed as cell-based, human. Particulars: ≤10 μM conjugate only, LDH release (Figure S8).

Ends that are not written are not given here. * marks the point of attachment. Dnp = O=[N+]([O-])c1ccc(*)c([N+](=O)[O-])c1

Turning to “Dnp-KEQNPIYWARYADWLFTTPLLLLELALLVDADEGTG [Conjugate 2]”, the “anti-DNP antibody recruitment (cellular fluorescence)” value with MDA-MB-231 cells [1] is listed as “highest level of cellular fluorescence”. Moreover, the “antibody recruitment from serum (relative fluorescence)” value with MDA-MB-231 cells [2] is on record as “significant increase in relative fluorescence at pH 6.0 compared to that at pH 7.4”. Besides, the “cell lysis (CDC)” value in the data set with MDA-MB-231 cells [3] (pH 6.0, anti-DNP antibody) came out at 10%. Also, in the data set on MDA-MB-231 cells [3] (pH 7.4, anti-DNP antibody), the “toxicity (CDC)” value is on record as “no toxicity at all”. Also, the “pH selectivity of PBMC-mediated cell lysis” value in the data set on MDA-MB-231 cells [4] (1 μM conjugate, anti-DNP antibody, pH 6.0 vs 7.4) is ~ 2 fold. In addition, in the data set on MDA-MB-231 cells [4] (control, mock anti-FITC antibodies or no antibodies prior to PBMCs (Figure S7A)), the “cell lysis with mock anti-FITC antibodies or without antibodies (PBMCs)” value was “cell lysis was not observed”. The “cell lysis (ADCC, haNK cells), maximum efficacy” value in the data set on MDA-MB-231 cells [5] was ~ 40%. For the same substance, the “cell lysis by conjugate only” value in the data set on MDA-MB-231 cells [6] was “cell lysis was not observed”.
